# Assay results as given in the RNAGym collection of RNA variant scans (doi:10.1038/nmeth.2970).
# B1: NELF-E aptamer (parent)
# chain: CCCAACGACUGCCGAGCGAGAUUACGCUUGAGCGCCCCACUGAGGAUGCCCACGGGCGAUUGGGGCACGG
# Variants of: B1
# Test: HiTS-RAP
# Conditions: with NELF-E (Drosophila)
# Method in brief: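 Aptamer DNA templates bearing a T7 promoter and a ter site were sequenced on an Illumina GAIIx flowcell. T7 RNA polymerase then transcribed them in situ, and GST-Tus halted transcription over 30 minutes at 37°C. After a 30-minute room-temperature equilibration with NELF-E-mOrange at 0.064 to 1000 nM in HEPES binding buffer, clusters were imaged, using only the first binding curve. Intensities normalised to sequencing intensity were averaged per sequence and fitted with weighted Hill fits to give Kd, retaining only fits whose variance stayed under 1,000,000.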
row,Variant,Kd [nM]
1,CCCAACGACUGGCGAGCGAGAUUACGCUUGAGCGCCCCACUGAGGAUGCCCAUGGGCGAUUGGGGCACGG [C12G C53U],5.74
2,CCCAACGACUGCCACGCGAGAUUACGCUUGAGCGCCCCACUGAGGAUGCCCACGGGCGAUUGGGGCACGG [G14A A15C],4.43
3,CCCAACGACUGCCGAGCGAGAGUACGCUUGAGCGCCCCACUGAAGAUGCCCACGGGCGAUUGGGGCACGG [U22G G44A],17.5
4,CCCAACGACUGCCGAGCGAGAUUACGCUUGAGCGCCCCACUGAGGAUGCCCACGGGCGAUUGGUGCACGG [G64U],7.29
5,CCCAACGGCUGCCGAGCGAGAUUACGCUUGAGCGCCCCACUGAGGAUGCCCACGGGCGGUUGGGGCACGG [A8G A59G],89.2
6,CCCGACGACUGCCGAGCGAGAUUACGCUUGAGCGCCCCACUGUGGAUGCCCACGGGCGAUUGGGGCACGG [A4G A43U],57
7,CCCAACGAGUGCCGUGCGAGAUUACGCUUGAGCGCCCCACUGAGGAUGCCCACGGGCGAUUGGGGCACGG [C9G A15U],7.39
8,CCCAACGAUUGCCAAGCGAGAUUACGCUUGAGCGCCCCACUGAGGAUGCCCACGGGCGAUUGGGGCACGG [C9U G14A],6.66
9,CCCAACGACUGCCGAGCGCGAUUACGCUUGAGCGCCCCACUGAGGAUGCCCACGGGCGAUUGGGGCACGG [A19C],4.44
10,CCCAACUACUACCGAGCGAGAUUACGCUUGAGCGCCCCACUGAGGAUGCCCACGGGCGAUUGGGGCACGG [G7U G11A],6.15
11,CCCAACGACUGCCGAGCGAGAUUACGCUUGAGCGCCCCACGGAGGAUGCCCACGGUCGAUUGGGGCACGG [U41G G56U],5.56
12,CCCAACGAGUGCCGAGCGAGAUUACGCUUGAGCGCCCCACUGAGGAUGCCCACGGGCGAUUGGGGUACGG [C9G C66U],5.54
13,CCCAACGGCUGCCGAGCGAGAUUACGCUUGAGUGCCCCACUGAGGAUGCCCACGGGCGAUUGGGGCACGG [A8G C33U],5.16
14,CCCAACGACUGCCGAGCGAGAUGACGCUUGAGCGCCCCACUGAGGUUGCCCACGGGCGAUUGGGGCACGG [U23G A46U],69.3
15,CCCAACGACUGCCGAGCGAGACUACGCUUGAGCGCCCCACUGAGGAUGCCCACGGGCGAUUGGGGCACGG [U22C],4.53
16,CCCAACGACUGGCGAGCGAGAUUACGCUUGAGCGCCCCACUGAGGAUGCCCACGGGCGAUUGGGGCGCGG [C12G A67G],6.86
17,CCCAACUACUGCCGAGCGUGAUUACGCUUGAGCGCCCCACUGAGGAUGCCCACGGGCGAUUGGGGCACGG [G7U A19U],6.31
18,CCCAACUACUGCCGAGCGAGAUUACGCUUGAGCGCCCCACUGAGGAUGCUCACGGGCGAUUGGGGCACGG [G7U C50U],9.77
19,CCCAACGACUUCCGAGCGAGAUUACGCUUGAGCGCCCCACUGAGGAUGCCCACGGGCGAUUGGAGCACGG [G11U G64A],9.29
20,CCCAACGUCUGCCGAGCGAGAUUACGCUUGAGCGCCCCACUGAGGAUGCCCACGGGCGAUCGGGGCACGG [A8U U61C],71.4
21,CCCUACGACUGCCGUGCGAGAUUACGCUUGAGCGCCCCACUGAGGAUGCCCACGGGCGAUUGGGGCACGG [A4U A15U],6.22
22,CCCAACGUCUGCCGAGCGAGAGUACGCUUGAGCGCCCCACUGAGGAUGCCCACGGGCGAUUGGGGCACGG [A8U U22G],6.1
23,CCCAACGACUGCCGAGCGAGAGUACGCUUGAGCGCCCCACUGAGGAUGCCCACGGGCGAUUGUGGCACGG [U22G G63U],14
24,CCCAACGACUGCGGAGCGAGAUUACGCUUGAGCGCCCCACUGAGGAUGCCCUCGGGCGAUUGGGGCACGG [C13G A52U],16.9
25,CCCAACGACUGCCGAGCGGGAUGACGCUUGAGCGCCCCACUGAGGAUGCCCACGGGCGAUUGGGGCACGG [A19G U23G],6.11
26,CCCAACGACUGCCGAGCGAGAUUACGCUUGAGCGCCCCACUGAGGCUGCCCACGGGCGAUUGGGGCACGG [A46C],9.89

row,Variant,Kd [nM]
1,CCCAACGACUUCCGAACGAGAUUACGCUUGAGCGCCCCACUGAGGAUGCCCACGGGCGAUUGGGGCACGG [G11U G16A],6.06
2,CCCAACGACUGCCGAGCGAGAUUACGCUGGAGCGCCCCACUGUGGAUGCCCACGGGCGAUUGGGGCACGG [U29G A43U],44
3,CCCAACGACUGCGGAGGGAGAUUACGCUUGAGCGCCCCACUGAGGAUGCCCACGGGCGAUUGGGGCACGG [C13G C17G],4.68
4,CCCGACGACUGCCGAGCGAGAUUACGCUUGAGCGCCCCACUGAGGAUGCCCACGGGCGAUUGGGGCGCGG [A4G A67G],6.54
5,CCCAACGACUGCCGAGCGAGAUUACGCUGGAGCGCCACACUGAGGAUGCCCACGGGCGAUUGGGGCACGG [U29G C37A],14.8
6,CCCAACGACGGCCGAGCGAGAUUACGCUUGAGCGCCCCUCUGAGGAUGCCCACGGGCGAUUGGGGCACGG [U10G A39U],24.6
7,CCCAACGACUGCCUAGCGAGACUACGCUUGAGCGCCCCACUGAGGAUGCCCACGGGCGAUUGGGGCACGG [G14U U22C],5.6
8,CCCAACGACUGCCGAGCGAGAUGACGCUUGAGCGCCCCACUGAGGAUACCCACGGGCGAUUGGGGCACGG [U23G G48A],11
9,CCCAACGACUGCCGAGCGAGAUUACGCUGGAGCGCCCCACUGAGGAUGCCCACGGGCGUUUGGGGCACGG [U29G A59U],23.9
10,CCCAACGACUGCCGAGCGAGAGUACGCUUGAGCGCCCCACUGAGGAUGCCCACGGGUGAUUGGGGCACGG [U22G C57U],6.19
11,CCCAACGGCUGCCGAGCGGGAUUACGCUUGAGCGCCCCACUGAGGAUGCCCACGGGCGAUUGGGGCACGG [A8G A19G],5.51
12,CCCAACUACUGCCGAGCGAGAUUACGCUUGAGCGCCCCACUGAGAAUGCCCACGGGCGAUUGGGGCACGG [G7U G45A],21.8
13,CCCCACGACUGCCGAGCGAGAUUACGCUUGAGCGCCCCACGGAGGAUGCCCACGGGCGAUUGGGGCACGG [A4C U41G],8.98
14,CCCAAUGACUGCCGAGCGAGAUUACGCUUGAGCGCCCCACUGAGGAUGCCCACGGGCGAUAGGGGCACGG [C6U U61A],38.1
15,CCCAACGACUGCCGAGCGAGAUUACGCUUGGGCGCCCCACUGAGGAUGCCCACGGGCGAUUGGGGCACGG [A31G],6.92
16,CCCUACGACUGCCGAGCGAGACUACGCUUGAGCGCCCCACUGAGGAUGCCCACGGGCGAUUGGGGCACGG [A4U U22C],5.97
17,CCCAACGACUGCCGAGCGAGAUGACGCUUGAGCGCCCCACUUAGGAUGCCCACGGGCGAUUGGGGCACGG [U23G G42U],13.1
18,CCCAACGACUGCCGAUUGAGAUUACGCUUGAGCGCCCCACUGAGGAUGCCCACGGGCGAUUGGGGCACGG [G16U C17U],6.11
19,CCCAAGGACUGCCGAGCGAUAUUACGCUUGAGCGCCCCACUGAGGAUGCCCACGGGCGAUUGGGGCACGG [C6G G20U],6.34
20,CCCAACGUCUGCCGAGCGAGAUUACGCUUGAGCGCCUCACUGAGGAUGCCCACGGGCGAUUGGGGCACGG [A8U C37U],13.2
21,CCCAACUACCGCCGAGCGAGAUUACGCUUGAGCGCCCCACUGAGGAUGCCCACGGGCGAUUGGGGCACGG [G7U U10C],5.96
22,CCCAACUACAGCCGAGCGAGAUUACGCUUGAGCGCCCCACUGAGGAUGCCCACGGGCGAUUGGGGCACGG [G7U U10A],7.85
23,CCCAACGACUGCCGAGCGAGAUUACGCUUGAGCGCCCCACUGACGAUGCCCACGGGCGAUUGGGGCACGG [G44C],27.5
24,CCCAACGACUGCCGAGCGAGAUUACGCUCGAGCGCCCCACUGUGGAUGCCCACGGGCGAUUGGGGCACGG [U29C A43U],43.4
25,CCCAACGACUGCCGAGCGAGAUUACGCUUGAGCUGCCCACUGAGGAUGCCCACGGGCGAUUGGGGCACGG [G34U C35G],4.52
26,CCCAACGACUGCCAAGCGAGAGUACGCUUGAGCGCCCCACUGAGGAUGCCCACGGGCGAUUGGGGCACGG [G14A U22G],5.03

row,Variant,Kd [nM]
1,CCCAACGACUGCCGAGCGAGAUUACGCUGGAGCGCCCCACUGAGGAUGCCUACGGGCGAUUGGGGCACGG [U29G C51U],8.19
2,CCCAACGACUGCUGAGCGUGAUUACGCUUGAGCGCCCCACUGAGGAUGCCCACGGGCGAUUGGGGCACGG [C13U A19U],5
3,CCCAACGGCUGCCGAGCGAGAUUUCGCUUGAGCGCCCCACUGAGGAUGCCCACGGGCGAUUGGGGCACGG [A8G A24U],5.52
4,CCCGACGACUGACGAGCGAGAUUACGCUUGAGCGCCCCACUGAGGAUGCCCACGGGCGAUUGGGGCACGG [A4G C12A],5.36
5,CCCAACGACGGCCGAGCGAAAUUACGCUUGAGCGCCCCACUGAGGAUGCCCACGGGCGAUUGGGGCACGG [U10G G20A],5.57
6,CCCAACGACUGCCGAGCGAGAUUACGCUAGAGCGCCCCACUGAGGAUGCCCACGGGCGAUUGGGGCACGG [U29A],4.54
7,CCCAACGACUGCCGAGCGAGAUUACGCUUGAGCACCCCACUGAGGAUGCCCACGGGCGAUUGGGGCACGG [G34A],6.53
8,CCCAACGACUGCCGAGCGGGAUUACGCUUGAGCACCCCACUGAGGAUGCCCACGGGCGAUUGGGGCACGG [A19G G34A],6.47
9,CCCAACGACUGCCGAGCGAGAGUAGGCUUGAGCGCCCCACUGAGGAUGCCCACGGGCGAUUGGGGCACGG [U22G C25G],5.5
10,CCCAUCGACUGGCGAGCGAGAUUACGCUUGAGCGCCCCACUGAGGAUGCCCACGGGCGAUUGGGGCACGG [A5U C12G],6.84
11,CCCAACGACUGCCGAGCGAGAUUGCGCUUGAGCGCCCCACUGAGGAUACCCACGGGCGAUUGGGGCACGG [A24G G48A],14.2
12,CCCAACGACGGCCGAGCGAGAUUACGCUUCAGCGCCCCACUGAGGAUGCCCACGGGCGAUUGGGGCACGG [U10G G30C],5.8
13,CCCAACGACAGCCGAGCGAGAUUACGCUUGAGCGCCCCGCUGAGGAUGCCCACGGGCGAUUGGGGCACGG [U10A A39G],11.6
14,CCCAACGACUGCCUUGCGAGAUUACGCUUGAGCGCCCCACUGAGGAUGCCCACGGGCGAUUGGGGCACGG [G14U A15U],6.94
15,CCCAACGACUUCCGAGCGAGAUGACGCUUGAGCGCCCCACUGAGGAUGCCCACGGGCGAUUGGGGCACGG [G11U U23G],6.33
16,CCCAACGAGUGCAGAGCGAGAUUACGCUUGAGCGCCCCACUGAGGAUGCCCACGGGCGAUUGGGGCACGG [C9G C13A],7.19
17,CCCAACGACUGCGGAGCGAGAUUACGCAUGAGCGCCCCACUGAGGAUGCCCACGGGCGAUUGGGGCACGG [C13G U28A],4.22
18,CCCAACGUCUGCCGAGCGAGAUUACGCUUGAGCGCCCCACUAAGGAUGCCCACGGGCGAUUGGGGCACGG [A8U G42A],71.2
19,CCCAACGACUGCCGAGCGAGAUUACGCUUGAGCGCCCCACUGAGGAAGCCCACGGGCGAUUGGGGCUCGG [U47A A67U],10.5
20,CCCAACGACUGCCGAGCGAGAUUACGCAUGAGCGCCCCACUGAGGAUGCCCACGGGCGAUUGGGGCACGG [U28A],4.43
21,CCCAACUACUGCCGAGCGAGAUUACGCUUGAGCGCCCCACUGAGGAUGCCCACGGGCGUUUGGGGCACGG [G7U A59U],18.3
22,CCCAAGGACUGCCGAGCGAGAUUACGCUUGAGCACCCCACUGAGGAUGCCCACGGGCGAUUGGGGCACGG [C6G G34A],8
23,CCCUACGACUGCCGAGCGAGAUUACGCUUGAGCGCCCCACUGAGGAUGCCCACGGGCGAUUGGGUCACGG [A4U G65U],6.16
24,CCCAACGACUUCCGUGCGAGAUUACGCUUGAGCGCCCCACUGAGGAUGCCCACGGGCGAUUGGGGCACGG [G11U A15U],7.47
25,CCCAACGACUGCCGAGCGAGAUUACGCUUGAGCGCCCCACCGAGGAUGCCCACAGGCGAUUGGGGCACGG [U41C G54A],103
